{"source": "ChEMBL document CHEMBL1138008", "about": "“2-(2-[3-(pyridin-3-yloxy)phenyl]-2H-tetrazol-5-yl) pyridine: a highly potent, orally active, metabotropic glutamate subtype 5 (mGlu5) receptor antagonist” (Bioorg Med Chem Lett, 2004)", "key": {"[1]": {"assay": "Plasma level after 1 hr following 10 mg/kg dose ip", "type": "ADME, organism-based", "set-up": "dose 10 mg/kg, route intraperitoneal", "conditions": "rat, read-out: Level; call rule not given here", "method_in_brief": "(§1)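 Rats were dosed ip at 10 mg/kg in PEG 400/water (1:1 v/v), given as a solution or a suspension. Receptor occupancy, hippocampus drug level and plasma drug level were measured 1 h after dosing.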"}, "[2]": {"target": "T1, Metabotropic glutamate receptor 5 (Homo sapiens, UniProt P41594)", "T1 sequence (P41594 whole entry)": "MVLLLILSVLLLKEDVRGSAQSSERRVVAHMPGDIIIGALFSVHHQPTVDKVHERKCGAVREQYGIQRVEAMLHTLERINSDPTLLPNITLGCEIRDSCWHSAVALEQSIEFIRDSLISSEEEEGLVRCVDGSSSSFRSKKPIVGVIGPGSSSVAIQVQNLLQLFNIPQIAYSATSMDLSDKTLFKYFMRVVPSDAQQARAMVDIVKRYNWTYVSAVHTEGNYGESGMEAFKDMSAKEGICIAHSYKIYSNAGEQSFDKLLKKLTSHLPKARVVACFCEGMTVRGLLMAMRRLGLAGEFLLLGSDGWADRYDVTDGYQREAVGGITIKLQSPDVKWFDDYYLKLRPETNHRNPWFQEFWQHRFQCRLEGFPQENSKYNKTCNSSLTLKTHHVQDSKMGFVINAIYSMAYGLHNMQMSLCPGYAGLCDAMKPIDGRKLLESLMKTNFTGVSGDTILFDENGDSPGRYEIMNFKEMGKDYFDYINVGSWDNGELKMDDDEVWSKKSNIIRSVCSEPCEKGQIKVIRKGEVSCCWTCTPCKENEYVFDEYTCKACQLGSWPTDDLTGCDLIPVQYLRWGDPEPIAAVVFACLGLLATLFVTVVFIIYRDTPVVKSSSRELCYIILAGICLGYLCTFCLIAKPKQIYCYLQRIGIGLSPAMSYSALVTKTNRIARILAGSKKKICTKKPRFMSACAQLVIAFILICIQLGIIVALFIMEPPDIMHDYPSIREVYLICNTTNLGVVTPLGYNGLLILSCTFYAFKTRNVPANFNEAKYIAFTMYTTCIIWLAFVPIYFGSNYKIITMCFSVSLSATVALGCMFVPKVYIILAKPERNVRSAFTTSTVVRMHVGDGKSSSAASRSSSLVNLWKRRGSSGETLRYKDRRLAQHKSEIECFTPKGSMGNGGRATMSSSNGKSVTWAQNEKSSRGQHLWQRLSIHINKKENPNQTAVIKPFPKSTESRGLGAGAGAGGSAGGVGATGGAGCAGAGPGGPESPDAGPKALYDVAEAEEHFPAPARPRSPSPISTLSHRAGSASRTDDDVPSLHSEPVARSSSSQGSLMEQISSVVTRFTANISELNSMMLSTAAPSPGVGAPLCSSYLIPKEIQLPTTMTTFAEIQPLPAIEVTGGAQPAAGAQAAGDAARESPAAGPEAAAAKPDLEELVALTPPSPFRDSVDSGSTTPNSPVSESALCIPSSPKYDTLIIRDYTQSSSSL", "assay": "Antagonistic activity against Metabotropic glutamate receptor 5 in [Ca2+] flux assay using glutamate (10 uM) as agonist", "type": "functional", "method_in_brief": "(§2)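 Functional mGlu5 antagonism was read as Ca²⁺ flux, with glutamate at 10 μM as agonist. Values come from n = 2–4 determinations, with SD < ±25%.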"}, "[3]": {"target": "Metabotropic glutamate receptor 5 (Rattus norvegicus) (UniProt P31424)", "sequence (P31424 21-1203 limits assumed)": "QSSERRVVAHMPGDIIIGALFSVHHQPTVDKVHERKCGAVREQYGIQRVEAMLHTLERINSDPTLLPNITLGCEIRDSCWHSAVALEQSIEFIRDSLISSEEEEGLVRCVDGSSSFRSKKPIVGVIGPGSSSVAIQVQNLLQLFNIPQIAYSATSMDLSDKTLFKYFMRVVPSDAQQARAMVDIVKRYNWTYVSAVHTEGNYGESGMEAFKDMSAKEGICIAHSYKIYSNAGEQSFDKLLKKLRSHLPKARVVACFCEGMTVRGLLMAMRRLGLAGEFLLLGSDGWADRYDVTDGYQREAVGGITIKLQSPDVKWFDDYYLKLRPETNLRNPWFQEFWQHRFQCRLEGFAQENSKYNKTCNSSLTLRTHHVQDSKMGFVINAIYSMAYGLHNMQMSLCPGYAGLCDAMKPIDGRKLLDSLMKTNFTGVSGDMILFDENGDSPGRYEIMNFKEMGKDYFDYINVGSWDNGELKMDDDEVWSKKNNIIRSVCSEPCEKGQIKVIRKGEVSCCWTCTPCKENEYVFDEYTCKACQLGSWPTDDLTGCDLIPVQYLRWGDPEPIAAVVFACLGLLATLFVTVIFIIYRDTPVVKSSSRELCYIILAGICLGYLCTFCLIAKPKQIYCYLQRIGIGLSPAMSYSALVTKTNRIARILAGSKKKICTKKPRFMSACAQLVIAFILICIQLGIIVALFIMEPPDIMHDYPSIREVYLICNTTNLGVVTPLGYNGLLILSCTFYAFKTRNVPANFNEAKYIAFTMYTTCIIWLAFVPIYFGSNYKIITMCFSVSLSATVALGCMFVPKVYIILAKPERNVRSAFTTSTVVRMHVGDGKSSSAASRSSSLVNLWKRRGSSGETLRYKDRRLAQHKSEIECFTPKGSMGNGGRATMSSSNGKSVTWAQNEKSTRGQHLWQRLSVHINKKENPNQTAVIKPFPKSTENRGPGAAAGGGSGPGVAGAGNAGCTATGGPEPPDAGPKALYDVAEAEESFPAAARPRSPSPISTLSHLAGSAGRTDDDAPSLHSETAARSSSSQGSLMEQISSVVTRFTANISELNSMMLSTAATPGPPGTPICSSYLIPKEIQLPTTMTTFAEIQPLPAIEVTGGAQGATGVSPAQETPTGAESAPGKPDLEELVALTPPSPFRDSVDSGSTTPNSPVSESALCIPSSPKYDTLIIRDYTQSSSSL", "assay": "Percent occupancy of the Metabotropic glutamate receptor 5 by the [3H]3-methoxy-5-(pyridin-2-ylethynyl)pyridine ligand 1 hr post-administration of 10 mg/kg compound ip", "type": "organism-based", "set-up": "dose 10 mg/kg", "method_in_brief": "as §1"}, "[4]": {"target": "T2, Metabotropic glutamate receptor 5 (Rattus norvegicus, UniProt P31424)", "T2 sequence (P31424 whole entry)": "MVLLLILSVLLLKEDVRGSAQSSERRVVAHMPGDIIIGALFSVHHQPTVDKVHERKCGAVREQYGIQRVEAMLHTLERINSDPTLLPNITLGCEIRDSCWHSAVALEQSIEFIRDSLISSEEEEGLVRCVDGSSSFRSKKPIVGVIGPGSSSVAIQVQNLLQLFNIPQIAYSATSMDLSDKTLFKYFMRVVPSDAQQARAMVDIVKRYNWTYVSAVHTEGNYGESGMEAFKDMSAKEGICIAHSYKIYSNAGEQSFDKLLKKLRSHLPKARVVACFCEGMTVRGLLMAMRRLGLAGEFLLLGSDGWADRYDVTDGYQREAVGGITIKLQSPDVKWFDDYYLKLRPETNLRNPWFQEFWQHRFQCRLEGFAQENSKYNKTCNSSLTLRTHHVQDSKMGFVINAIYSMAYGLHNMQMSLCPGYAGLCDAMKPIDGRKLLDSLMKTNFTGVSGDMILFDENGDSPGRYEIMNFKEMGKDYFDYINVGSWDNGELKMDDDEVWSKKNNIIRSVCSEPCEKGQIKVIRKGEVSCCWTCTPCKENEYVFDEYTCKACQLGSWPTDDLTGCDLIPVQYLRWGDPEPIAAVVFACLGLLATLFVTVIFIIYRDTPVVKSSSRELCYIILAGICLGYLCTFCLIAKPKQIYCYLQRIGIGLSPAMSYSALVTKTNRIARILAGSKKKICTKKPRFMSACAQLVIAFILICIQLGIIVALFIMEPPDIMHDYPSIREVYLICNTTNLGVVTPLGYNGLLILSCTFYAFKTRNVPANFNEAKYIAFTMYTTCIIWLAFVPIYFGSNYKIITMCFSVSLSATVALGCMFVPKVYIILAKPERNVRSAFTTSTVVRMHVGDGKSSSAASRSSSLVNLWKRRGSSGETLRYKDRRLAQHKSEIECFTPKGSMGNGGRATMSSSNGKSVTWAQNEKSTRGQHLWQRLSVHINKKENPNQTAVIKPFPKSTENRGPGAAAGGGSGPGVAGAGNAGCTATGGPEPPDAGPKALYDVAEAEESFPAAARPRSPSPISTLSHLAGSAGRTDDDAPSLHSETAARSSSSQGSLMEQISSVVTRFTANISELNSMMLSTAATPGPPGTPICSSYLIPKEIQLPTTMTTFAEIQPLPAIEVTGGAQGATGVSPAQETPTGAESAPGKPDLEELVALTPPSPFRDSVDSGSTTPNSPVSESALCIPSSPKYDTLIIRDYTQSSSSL", "assay": "Binding affinity towards Metabotropic glutamate receptor was determined by displacing [3H]3-methoxy-5-(pyridin-2-ylethynyl)pyridine from rat cortical membranes", "method_in_brief": "(§3)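 Radioligand displacement of [³H]-3-methoxy-5-(pyridin-2-ylethynyl)pyridine used rat cortical membranes. Values come from n = 2–4 determinations, with SD < ±25%.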"}, "[5]": {"assay": "Level in rat brain after 1 hr following 10 mg/kg dose ip", "type": "ADME, organism-based", "set-up": "dose 10 mg/kg, route intraperitoneal", "conditions": "read-out: Level", "method_in_brief": "as §1"}, "[6]": {"assay": "Maximum concentration after i.v. dosing at 1 mg/kg, p.o. dosing at 1 mg/kg. In solution of PEG 400/water in dog", "type": "ADME, organism-based, Canis lupus familiaris", "conditions": "in vivo, po"}, "[7]": {"assay": "Volume of distribution after i.v. dosing at 1 mg/kg, p.o. dosing at 1 mg/kg. In solution of PEG 400/water in monkey", "type": "ADME, organism-based", "conditions": "cercopithecidae, in vivo, iv"}, "[8]": {"assay": "Half life after i.v. dosing at 1 mg/kg, p.o. dosing at 1 mg/kg. In solution of PEG 400/water in monkey", "type": "ADME, organism-based", "conditions": "cercopithecidae, in vivo"}, "[9]": {"assay": "Maximum concentration after i.v. dosing at 2 mg/kg, p.o. dosing at 10 mg/kg. In solution of PEG 400/water in rat", "type": "ADME, organism-based", "conditions": "in vivo, po", "method_in_brief": "(§4)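 Rats were dosed iv at 2 mg/kg and orally at 10 mg/kg, in solution in PEG 400/water (1:1 v/v).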"}, "[10]": {"assay": "Volume of distribution after i.v. dosing at 2 mg/kg, p.o. dosing at 10 mg/kg. In solution of PEG 400/water in rat", "type": "ADME, organism-based", "conditions": "in vivo, iv", "method_in_brief": "as §4"}, "[11]": {"assay": "Oral bioavailability after i.v. dosing at 1 mg/kg, p.o. dosing at 1 mg/kg. In solution of PEG 400/water in dog", "type": "ADME, organism-based, Canis lupus familiaris", "conditions": "in vivo"}, "[12]": {"assay": "Half life after i.v. dosing at 2 mg/kg, p.o. dosing at 10 mg/kg. In solution of PEG 400/water in rat", "type": "ADME, organism-based", "conditions": "in vivo", "method_in_brief": "as §4"}, "[13]": {"assay": "Plasma clearance after i.v. dosing at 1 mg/kg, p.o. dosing at 1 mg/kg. In solution of PEG 400/water in monkey", "type": "ADME, organism-based", "conditions": "cercopithecidae, iv, read-out: Clp"}, "[14]": {"assay": "Maximum concentration after i.v. dosing at 1 mg/kg, p.o. dosing at 1 mg/kg. In solution of PEG 400/water in monkey", "type": "ADME, organism-based", "conditions": "cercopithecidae, in vivo, po"}, "[15]": {"assay": "Plasma clearance after i.v. dosing at 2 mg/kg, p.o. dosing at 10 mg/kg. In solution of PEG 400/water in rat", "type": "ADME, organism-based", "conditions": "iv, read-out: Clp", "method_in_brief": "as §4"}, "[16]": {"assay": "Oral bioavailability after i.v. dosing at 1 mg/kg, p.o. dosing at 1 mg/kg. In solution of PEG 400/water in monkey", "type": "ADME, organism-based", "conditions": "cercopithecidae, in vivo"}, "[17]": {"assay": "Oral bioavailability after i.v. dosing at 2 mg/kg, p.o. dosing at 10 mg/kg. In solution of PEG 400/water in rat", "type": "ADME, organism-based", "conditions": "in vivo", "method_in_brief": "as §4"}, "[18]": {"assay": "Volume of distribution after i.v. dosing at 1 mg/kg, p.o. dosing at 1 mg/kg. In solution of PEG 400/water in dog", "type": "ADME, organism-based, Canis lupus familiaris", "conditions": "in vivo, iv"}, "[19]": {"assay": "Plasma clearance after i.v. dosing at 1 mg/kg, p.o. dosing at 1 mg/kg. In solution of PEG 400/water in dog", "type": "ADME, organism-based, Canis lupus familiaris", "conditions": "iv, read-out: Clp"}, "[20]": {"assay": "Half life after i.v. dosing at 1 mg/kg, p.o. dosing at 1 mg/kg. In solution of PEG 400/water in dog", "type": "ADME, organism-based, Canis lupus familiaris", "conditions": "in vivo"}, "[21]": {"target": "T1, Metabotropic glutamate receptor 5", "assay": "Antagonistic activity against Metabotropic glutamate receptor 5 in [Ca2+] flux assay using glutamate (10 uM) as agonist; NA=Not active", "type": "functional", "method_in_brief": "as §2"}, "[22]": {"target": "T2, Metabotropic glutamate receptor 5", "assay": "Binding affinity towards Metabotropic glutamate receptor was determined by displacing [3H]3-methoxy-5-(pyridin-2-ylethynyl)pyridine from rat cortical membranes; NA=Not active", "method_in_brief": "as §3"}}, "data": [{"smiles": "CN(c1cccnc1)c1cc(F)cc(-n2nnc(-c3ccccn3)n2)c1", "values": [{"measurement": "concentration at 1 h", "setting": "[1]", "value": 3.5, "unit": "µM"}, {"measurement": "IC50", "setting": "[2]", "value": 22, "unit": "nM"}, {"measurement": "Occupancy", "setting": "[3]", "value": 58, "unit": "%"}, {"measurement": "Ki", "setting": "[4]", "value": 30, "unit": "nM"}, {"measurement": "concentration at 1 h", "setting": "[5]", "value": 4.9, "unit": "µM"}]}, {"smiles": "Fc1cc(Nc2cccnc2)cc(-n2nnc(-c3ccccn3)n2)c1", "values": [{"measurement": "IC50", "setting": "[2]", "value": 124, "unit": "nM"}, {"measurement": "Ki", "setting": "[4]", "value": 29, "unit": "nM"}]}, {"smiles": "c1ccc(-c2nnn(-c3cccc(Oc4cccnc4)c3)n2)nc1", "values": [{"measurement": "IC50", "setting": "[2]", "value": 30, "unit": "nM"}, {"measurement": "Occupancy", "setting": "[3]", "value": 60, "unit": "%"}, {"measurement": "Ki", "setting": "[4]", "value": 59, "unit": "nM"}]}, {"smiles": "Fc1cc(Oc2cccnc2)cc(-n2nnc(-c3ccccn3)n2)c1", "values": [{"measurement": "Cmax", "setting": "[6]", "value": 1.4, "unit": "µM"}, {"measurement": "concentration at 1 h", "setting": "[1]", "value": 7.4, "unit": "µM"}, {"measurement": "Vd", "setting": "[7]", "value": 0.7, "unit": "L/kg"}, {"measurement": "half-life", "setting": "[8]", "value": 2.5, "unit": "h"}, {"measurement": "Cmax", "setting": "[9]", "value": 11, "unit": "µM"}, {"measurement": "Vd", "setting": "[10]", "value": 22, "unit": "L/kg"}, {"measurement": "bioavailability", "setting": "[11]", "value": 54, "unit": "%"}, {"measurement": "half-life", "setting": "[12]", "value": 2.7, "unit": "h"}, {"measurement": "clearance", "setting": "[13]", "value": 7.7, "unit": "mL/min/kg"}, {"measurement": "IC50", "setting": "[2]", "value": 6.7, "unit": "nM"}, {"measurement": "Cmax", "setting": "[14]", "value": 0.3, "unit": "µM"}, {"measurement": "clearance", "setting": "[15]", "value": 21, "unit": "mL/min/kg"}, {"measurement": "bioavailability", "setting": "[16]", "value": 27, "unit": "%"}, {"measurement": "bioavailability", "setting": "[17]", "value": 100, "unit": "%"}, {"measurement": "Vd", "setting": "[18]", "value": 1.5, "unit": "L/kg"}, {"measurement": "clearance", "setting": "[19]", "value": 14, "unit": "mL/min/kg"}, {"measurement": "half-life", "setting": "[20]", "value": 2.3, "unit": "h"}, {"measurement": "Ki", "setting": "[4]", "value": 12, "unit": "nM"}, {"measurement": "concentration at 1 h", "setting": "[5]", "value": 6.7, "unit": "µM"}]}, {"smiles": "Fc1cc(-n2nnc(-c3ccccn3)n2)cc(-n2ccc3cccnc32)c1", "values": [{"measurement": "IC50", "setting": "[2]", "value": 16, "unit": "nM"}, {"measurement": "Ki", "setting": "[4]", "value": 25, "unit": "nM"}]}, {"smiles": "c1ccc(Oc2cccc(-n3nnc(-c4ccccn4)n3)c2)nc1", "values": [{"measurement": "IC50", "setting": "[2]", "value": 2860, "unit": "nM"}, {"measurement": "Ki", "setting": "[4]", "value": 633, "unit": "nM"}]}, {"smiles": "N#Cc1cc(F)cc(-n2nnc(-c3ccccn3)n2)c1", "values": [{"measurement": "concentration at 1 h", "setting": "[1]", "value": 8.7, "unit": "µM"}, {"measurement": "IC50", "setting": "[2]", "value": 3.9, "unit": "nM"}, {"measurement": "Occupancy", "setting": "[3]", "value": 97, "unit": "%"}, {"measurement": "concentration at 1 h", "setting": "[5]", "value": 9.7, "unit": "µM"}]}, {"smiles": "Fc1cc(Sc2cccnc2)cc(-n2nnc(-c3ccccn3)n2)c1", "values": [{"measurement": "concentration at 1 h", "setting": "[1]", "value": 3.4, "unit": "µM"}, {"measurement": "IC50", "setting": "[2]", "value": 13, "unit": "nM"}, {"measurement": "Occupancy", "setting": "[3]", "value": 83, "unit": "%"}, {"measurement": "Ki", "setting": "[4]", "value": 16, "unit": "nM"}, {"measurement": "concentration at 1 h", "setting": "[5]", "value": 1.5, "unit": "µM"}]}, {"smiles": "c1ccc(Oc2cccc(-n3nnc(-c4ccccn4)n3)c2)cc1", "values": [{"measurement": "IC50", "setting": "[2]", "value": 1460, "unit": "nM"}, {"measurement": "Ki", "setting": "[4]", "value": 617, "unit": "nM"}]}, {"smiles": "c1ccc(-c2nnn(-c3ccc(Oc4cccnc4)cc3)n2)nc1", "values": [{"measurement": "IC50", "setting": "[2]", "value": 737, "unit": "nM"}, {"measurement": "Ki", "setting": "[4]", "value": 633, "unit": "nM"}]}, {"smiles": "c1ccc(-c2nnn(-c3ccccc3Oc3cccnc3)n2)nc1", "values": [{"measurement": "IC50", "setting": "[2]", "value": 1580, "unit": "nM"}]}, {"smiles": "N#Cc1cccc(-n2nnc(-c3ccccn3)n2)c1", "values": [{"measurement": "concentration at 1 h", "setting": "[1]", "value": 13, "unit": "µM"}, {"measurement": "IC50", "setting": "[2]", "value": 73, "unit": "nM"}, {"measurement": "Occupancy", "setting": "[3]", "value": 96, "unit": "%"}, {"measurement": "Ki", "setting": "[4]", "value": 186, "unit": "nM"}, {"measurement": "concentration at 1 h", "setting": "[5]", "value": 12, "unit": "µM"}]}, {"smiles": "c1ccc(-c2nnn(-c3cccc(Oc4ccncc4)c3)n2)nc1", "values": [{"measurement": "IC50", "setting": "[21]", "value": "Not Active"}, {"measurement": "Ki", "setting": "[22]", "value": "Not Active"}]}, {"smiles": "Fc1cc(Cc2cccnc2)cc(-n2nnc(-c3ccccn3)n2)c1", "values": [{"measurement": "concentration at 1 h", "setting": "[1]", "value": 0.9, "unit": "µM"}, {"measurement": "IC50", "setting": "[2]", "value": 17, "unit": "nM"}, {"measurement": "Occupancy", "setting": "[3]", "value": 43, "unit": "%"}, {"measurement": "Ki", "setting": "[4]", "value": 38, "unit": "nM"}, {"measurement": "concentration at 1 h", "setting": "[5]", "value": 2.7, "unit": "µM"}]}]}
